Data on seven compounds can be found in ChEMBL document CHEMBL4145690, “Rational Design and Structure Validation of a Novel Peptide Inhibitor of the Adenomatous-Polyposis-Coli (APC)-Rho-Guanine-Nucleotide-Exchange-Factor-4 (Asef) Interaction” (J Med Chem, 2018).

pIC50: −log10 of the molar value. *1 amine or outer side, *2 acyl side, *3 side chain or, on linkers, in order; H or OH if unused. Where a SMILES comes first, the peptide text is derived from it. [ ]: non-standard residue; d: D form. The star is where a group is joined. X4 = O=C(C1(N[*:1])C[C@@H]2CC[C@H]1C2)[*:2]; X1 = O=C([C@H](Cc1ccc(Br)s1)N[*:1])[*:2]; X3 = O=C(c1cc2c(s1)CN([*:1])CC2)[*:2]; X2 = C=C(Br)C[C@H](N[*:1])C(=O)[*:2]; tBuAla = CC(C)(C)C[C@H](N)C(=O)O; hLeu = CC(C)CC[C@H](N)C(=O)O; Cbz = O=C(OCc1ccccc1)*

For this experiment, the target named is Adenomatous polyposis coli protein (Homo sapiens, UniProt P25054). Nature of the experiment: Binding affinity to APC protein (303 to 739 residues) (unknown origin) incubated for 60 mins followed by probe addition and measured after 60 mins by competitive fluorescence polarization assay. In outline: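 Peptide in DMSO preincubated with protein 60 min at room temperature with shaking; probe added, then 60 min more. Controls: blank, tracer only, complex only. IC50 from dose-response curves, mean of three independent experiments.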
Sequence of Adenomatous polyposis coli protein (P25054 whole entry, the tested form may be a part): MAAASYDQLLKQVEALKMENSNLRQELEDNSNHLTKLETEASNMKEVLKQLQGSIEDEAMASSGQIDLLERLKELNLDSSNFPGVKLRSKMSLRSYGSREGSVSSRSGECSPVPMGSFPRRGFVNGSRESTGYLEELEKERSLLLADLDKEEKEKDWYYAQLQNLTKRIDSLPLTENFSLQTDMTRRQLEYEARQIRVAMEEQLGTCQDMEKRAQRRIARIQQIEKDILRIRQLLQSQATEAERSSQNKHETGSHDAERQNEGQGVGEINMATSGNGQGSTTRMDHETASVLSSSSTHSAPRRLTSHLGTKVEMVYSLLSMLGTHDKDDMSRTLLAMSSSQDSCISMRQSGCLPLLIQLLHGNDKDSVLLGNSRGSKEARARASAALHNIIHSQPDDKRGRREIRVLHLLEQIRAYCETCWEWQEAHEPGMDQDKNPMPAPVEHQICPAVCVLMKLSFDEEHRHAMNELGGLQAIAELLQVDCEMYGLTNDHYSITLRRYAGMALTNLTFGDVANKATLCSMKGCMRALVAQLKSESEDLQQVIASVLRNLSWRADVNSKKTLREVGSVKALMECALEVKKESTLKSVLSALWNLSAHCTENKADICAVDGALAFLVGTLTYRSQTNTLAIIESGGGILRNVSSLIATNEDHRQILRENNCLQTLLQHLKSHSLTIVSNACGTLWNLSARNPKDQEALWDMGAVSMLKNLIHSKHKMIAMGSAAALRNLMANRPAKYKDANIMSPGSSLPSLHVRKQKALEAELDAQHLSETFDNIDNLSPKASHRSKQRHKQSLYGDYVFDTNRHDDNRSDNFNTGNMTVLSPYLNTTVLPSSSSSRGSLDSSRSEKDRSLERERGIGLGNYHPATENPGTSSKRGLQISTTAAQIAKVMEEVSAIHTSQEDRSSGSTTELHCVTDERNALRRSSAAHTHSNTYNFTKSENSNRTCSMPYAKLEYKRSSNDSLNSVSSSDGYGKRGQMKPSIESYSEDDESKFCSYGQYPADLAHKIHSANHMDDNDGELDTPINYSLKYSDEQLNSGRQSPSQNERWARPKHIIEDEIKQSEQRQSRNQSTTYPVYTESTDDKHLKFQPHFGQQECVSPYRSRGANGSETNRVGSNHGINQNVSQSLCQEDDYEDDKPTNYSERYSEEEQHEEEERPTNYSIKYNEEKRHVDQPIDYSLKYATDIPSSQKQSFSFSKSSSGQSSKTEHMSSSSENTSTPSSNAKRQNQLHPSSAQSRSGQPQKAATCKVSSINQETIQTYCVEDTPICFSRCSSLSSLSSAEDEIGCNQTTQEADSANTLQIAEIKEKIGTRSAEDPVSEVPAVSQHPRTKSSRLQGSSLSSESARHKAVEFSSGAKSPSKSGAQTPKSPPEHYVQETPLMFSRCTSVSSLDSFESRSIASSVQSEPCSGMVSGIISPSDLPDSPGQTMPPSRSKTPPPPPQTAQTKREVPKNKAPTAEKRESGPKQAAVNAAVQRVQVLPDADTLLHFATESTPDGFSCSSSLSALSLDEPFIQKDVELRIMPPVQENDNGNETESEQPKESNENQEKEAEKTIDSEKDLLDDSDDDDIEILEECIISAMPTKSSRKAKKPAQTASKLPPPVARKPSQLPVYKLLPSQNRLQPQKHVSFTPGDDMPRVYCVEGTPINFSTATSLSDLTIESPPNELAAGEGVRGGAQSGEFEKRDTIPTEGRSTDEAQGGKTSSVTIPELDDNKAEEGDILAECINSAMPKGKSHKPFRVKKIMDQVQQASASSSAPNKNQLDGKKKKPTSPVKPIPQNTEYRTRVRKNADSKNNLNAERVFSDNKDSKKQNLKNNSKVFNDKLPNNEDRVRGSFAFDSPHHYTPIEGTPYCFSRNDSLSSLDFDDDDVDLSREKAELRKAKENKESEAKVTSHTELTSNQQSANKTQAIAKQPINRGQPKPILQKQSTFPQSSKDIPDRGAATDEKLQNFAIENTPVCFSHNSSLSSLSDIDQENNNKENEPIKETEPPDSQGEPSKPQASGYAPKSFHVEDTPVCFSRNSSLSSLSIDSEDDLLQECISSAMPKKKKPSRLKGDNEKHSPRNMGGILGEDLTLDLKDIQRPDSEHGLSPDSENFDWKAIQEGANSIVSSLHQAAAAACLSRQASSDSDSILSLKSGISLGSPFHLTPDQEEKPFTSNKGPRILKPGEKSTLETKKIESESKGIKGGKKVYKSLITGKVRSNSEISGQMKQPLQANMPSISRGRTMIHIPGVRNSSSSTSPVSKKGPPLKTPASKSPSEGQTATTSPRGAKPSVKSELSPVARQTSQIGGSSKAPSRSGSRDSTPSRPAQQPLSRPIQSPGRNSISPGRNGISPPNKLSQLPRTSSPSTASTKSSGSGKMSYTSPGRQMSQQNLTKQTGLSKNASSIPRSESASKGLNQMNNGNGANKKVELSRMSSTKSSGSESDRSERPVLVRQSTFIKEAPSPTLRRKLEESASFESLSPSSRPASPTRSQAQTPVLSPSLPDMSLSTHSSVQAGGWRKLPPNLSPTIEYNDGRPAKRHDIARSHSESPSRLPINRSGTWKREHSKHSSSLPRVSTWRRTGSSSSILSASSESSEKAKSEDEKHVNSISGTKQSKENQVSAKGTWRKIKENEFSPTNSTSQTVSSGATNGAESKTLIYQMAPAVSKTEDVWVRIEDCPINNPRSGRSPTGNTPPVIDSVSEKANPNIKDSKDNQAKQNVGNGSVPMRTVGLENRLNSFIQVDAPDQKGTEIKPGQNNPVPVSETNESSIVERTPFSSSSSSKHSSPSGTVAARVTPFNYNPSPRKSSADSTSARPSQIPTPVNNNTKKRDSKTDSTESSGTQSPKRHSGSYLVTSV
In general terms: Fluorescence polarisation rises when a labelled molecule tumbles more slowly, as on binding a larger partner.
A word on the pIC50: it is the negative decadic logarithm of the IC50, by convention in mol/L. Read a high pIC50 as a low IC50. The compound `C[C@H](NC(=O)OCc1ccccc1)C(=O)NCC(=O)N[C@@H](CCC(=O)O)C(=O)N[C@@H](CO)C(=O)N[C@@H](Cc1ccc(Br)s1)C(=O)N[C@@H](Cc1ccc(O)cc1)C(=O)N[C@@H](CCC(=O)O)C(N)=O` (Cbz-AGES[X1]YE-NH2) showed a pIC50 of 5.30.

Regarding `C=C(Br)C[C@H](NC(=O)[C@H](CO)NC(=O)[C@H](CCC(=O)O)NC(=O)CNC(=O)[C@H](C)NC(=O)OCc1ccccc1)C(=O)N[C@@H](Cc1ccc(O)cc1)C(=O)N[C@@H](CCC(=O)O)C(N)=O` (Cbz-AGES[X2]YE-NH2), the negative-log IC50 (pIC50) was 5.74.

Consider `C[C@H](NC(=O)OCc1ccccc1)C(=O)NCC(=O)N[C@@H](CCC(=O)O)C(=O)N[C@@H](CO)C(=O)NC1(C(=O)N[C@@H](Cc2ccc(O)cc2)C(=O)N[C@@H](CCC(=O)O)C(N)=O)C[C@@H]2CC[C@H]1C2` (some centres not stated) (Cbz-AGES[X4]YE-NH2), for which the pIC50 is 3.89.

As to `CC(C)CC[C@H](NC(=O)[C@H](CO)NC(=O)[C@H](CCC(=O)O)NC(=O)CNC(=O)[C@H](C)NC(=O)OCc1ccccc1)C(=O)N[C@@H](Cc1ccc(O)cc1)C(=O)N[C@@H](CCC(=O)O)C(N)=O` (Cbz-AGES[hLeu]YE-NH2), the pIC50 is 6.08.

On to `C[C@H](NC(=O)OCc1ccccc1)C(=O)NCC(=O)N[C@@H](CCC(=O)O)C(=O)N[C@@H](CO)C(=O)N[C@@H](CC(C)(C)C)C(=O)N[C@@H](Cc1ccc(O)cc1)C(=O)N[C@@H](CCC(=O)O)C(N)=O` (Cbz-AGES[tBuAla]YE-NH2), for which the pIC50 is 5.75.

As to `CC(C)C[C@H](NC(=O)[C@H](Cc1ccc(O)cc1)NC(=O)[C@H](CCC(=O)O)NC(=O)CNC(=O)[C@H](C)NC(=O)OCc1ccccc1)C(=O)N[C@@H](Cc1ccc(O)cc1)C(=O)N[C@@H](CCC(=O)O)C(N)=O` (Cbz-AGEYLYE-NH2), the negative-log IC50 (pIC50) was 5.26.

`C[C@H](NC(=O)OCc1ccccc1)C(=O)NCC(=O)N[C@@H](CCC(=O)O)C(=O)N1CCc2cc(C(=O)N[C@@H](Cc3ccc(O)cc3)C(=O)N[C@@H](CCC(=O)O)C(N)=O)sc2C1` (Cbz-AGE[X3]YE-NH2): the Kd result is “Not Active”.
